Published values collected from several papers.
Target: Myosin light chain kinase (MYLK3, Homo sapiens, UniProt Q32MK0)
One construct used (Q32MK0 1-819): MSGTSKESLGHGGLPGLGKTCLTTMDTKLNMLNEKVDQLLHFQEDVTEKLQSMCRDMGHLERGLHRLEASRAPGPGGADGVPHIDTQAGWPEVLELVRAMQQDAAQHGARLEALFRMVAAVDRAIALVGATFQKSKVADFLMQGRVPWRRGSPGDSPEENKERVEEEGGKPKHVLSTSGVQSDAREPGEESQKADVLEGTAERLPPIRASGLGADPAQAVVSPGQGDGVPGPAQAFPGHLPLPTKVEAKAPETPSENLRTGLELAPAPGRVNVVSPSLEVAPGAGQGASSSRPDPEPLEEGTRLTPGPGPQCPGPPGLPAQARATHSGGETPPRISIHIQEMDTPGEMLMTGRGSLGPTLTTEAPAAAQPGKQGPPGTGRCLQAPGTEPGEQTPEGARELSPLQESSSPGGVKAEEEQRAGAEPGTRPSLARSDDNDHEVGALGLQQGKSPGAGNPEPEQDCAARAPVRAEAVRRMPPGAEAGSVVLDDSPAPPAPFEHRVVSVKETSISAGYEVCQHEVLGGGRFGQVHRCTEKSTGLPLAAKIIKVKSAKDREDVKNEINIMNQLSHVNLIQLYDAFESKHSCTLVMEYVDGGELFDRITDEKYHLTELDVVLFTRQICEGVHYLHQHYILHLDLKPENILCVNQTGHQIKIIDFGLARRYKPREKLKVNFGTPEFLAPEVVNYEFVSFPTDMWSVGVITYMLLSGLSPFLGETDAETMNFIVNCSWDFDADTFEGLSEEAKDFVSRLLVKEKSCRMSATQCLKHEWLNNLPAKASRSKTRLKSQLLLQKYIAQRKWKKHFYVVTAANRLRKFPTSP

SMILES	test	conditions	endpoint	result
Nc1ncnc2occ(-c3ccc(NC(=O)Nc4cc(C(F)(F)F)ccc4F)cc3)c12	cell-free assay, inhibitor	20 µM	remaining signal	0.15%
CO[C@@H](C)c1c(Nc2ccc([C@@H](N(C)C(=O)C3CCS(=O)(=O)CC3)C(F)(F)F)cc2)cnc2cc(Cl)nn12	cell-free assay, competition with immobilised ligand	1 µM	remaining binding	87%
CC(C)(O)[C@H]1CC[C@H](Nc2ccc3ncc(-c4cccc(C(F)(F)F)c4)n3n2)CC1	enzyme activity, inhibitor	1 µM	remaining activity	100%
F[C@@H]1CCN(c2nccc(-c3cnn4ncccc34)n2)C1	binding	1 µM	remaining binding	100%
CC(C)(C)c1nc(-c2cccc(NS(=O)(=O)c3c(F)cccc3F)c2F)c(-c2ccnc(N)n2)s1	enzyme activity, inhibitor, radiometric	1 µM	remaining activity	100%
Cc1cnn2ncc(-c3ccnc(N(C)C)n3)c2c1	binding	1 µM	remaining binding	96%
O=C(Nc1cnn(-c2csc(C(=O)NC3COC3)c2)c1)Nc1ccccc1Cl	enzyme activity, inhibitor	5 µM	remaining activity	95.1%
Cc1ccc(C(=O)Nc2ccc(CN3CCN(C)CC3)c(C(F)(F)F)c2)cc1C#Cc1cnc2cccnn12	enzyme activity, inhibitor	23.5 nM	remaining activity	99%
CC(C)(C)c1nc2c(s1)c1nc(N)ncc1c1ccc(NS(=O)(=O)c3c(F)cccc3F)c(F)c12	enzyme activity, inhibitor, radiometric	1 µM	remaining activity	93%
O=C1CCc2cc(Nc3cc(OC4CCOCC4)c([N+](=O)[O-])cc3Cl)ccc2N1	cell-free assay, competition with immobilised ligand	1 µM	remaining binding	100%
